Active and inactive are the calls of the source. The calls are words filed in the database; no cut-off is given here.
species on record: Cavia porcellus; test: Inhibition of LTD4-induced contraction in guinea pig ileum. Not active at highest concentration tested, 3 x 10 E-6 M; type: functional; settings: not given
Method in brief: (§1)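 Isolated guinea pig ileum contracted with a submaximal concentration of LTD4. Two, three or four antagonist concentrations were tested on a single ileum. […] Alternatively, pKB was taken as -log of the antagonist concentration producing a twofold rightward shift of the LTD4 concentration-response curve.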

Row | -Log IC50 | Structure (SMILES)
1 | inactive | CC(=O)c1ccc(COc2ccc(Cc3nnn[nH]3)cc2)cc1O

species on record: Cavia porcellus; test: Inhibition of LTD4-induced contraction in guinea pig ileum. Not active at highest concentration tested, 1 x 10 E-5 M; type: functional; settings: not given; method in brief: as §1

Row | -Log IC50 | Structure (SMILES)
2 | inactive | CCCc1c(COc2ccc(Cc3nnnn3C)cc2)ccc(C(C)=O)c1O
3 | inactive | CCCc1c(COc2ccc(-c3nn[nH]n3)cc2)ccc(C(=O)c2ccccc2)c1O

species on record: Cavia porcellus; test: Antagonist activity was evaluated against LTD4-induced contraction in guinea pig ileum; type: functional; settings: read-out: pA2 (converted); method in brief: as §1

Row | Structure (SMILES) | Kb [nM]
4 | CCCc1c(OCCCCc2nnn[nH]2)ccc(C(C)=O)c1O [TOMELUKAST] | 63.1

molecular target: Cysteinyl leukotriene receptor (Cavia porcellus); test: Inhibition of LTD4-induced contraction in guinea pig ileum; settings: not given

Row | Structure (SMILES) | -Log IC50
5 | CCCc1c(COc2ccc(-c3nn[nH]n3)cc2)ccc(C=O)c1O | 6.4
6 | CCCc1c(CSCc2ccc(-c3nn[nH]n3)cc2)ccc(C(C)=O)c1O | 6.5
7 | CCc1c(COc2ccc(-c3nn[nH]n3)cc2)ccc(C(C)=O)c1O | 7.9
8 | CCCc1c(OCc2ccc(-c3nn[nH]n3)cc2)ccc(C(C)=O)c1O | 7
9 | CCCc1c(COc2ccccc2Cc2nnn[nH]2)ccc(C(C)=O)c1O | 6.2
10 | CC(=O)c1ccc(COc2ccc(-c3nn[nH]n3)cc2)c(C)c1O | 7
11 | CCCc1c(CSc2ccc(-c3nn[nH]n3)cc2)ccc(C(C)=O)c1O | 7.7
12 | CCCc1c(COc2cccc(OCc3nn[nH]n3)c2)ccc(C(C)=O)c1O | 8
13 | CCCc1c(COc2ccc(OCc3nn[nH]n3)cc2)ccc(C(C)=O)c1O | 7.8
14 | CCCc1c(COc2ccc(/C=C/c3nn[nH]n3)cc2)ccc(C(C)=O)c1O | 7.4
15 | CCCc1c(COCCOc2ccc(-c3nn[nH]n3)cc2)ccc(C(C)=O)c1O | 7.3

The remaining lines, values ahead:

Row | -Log IC50 | Structure (SMILES)
16 | 7.7 | CC(=O)c1ccc(COc2ccc(Cc3nnn[nH]3)cc2)c(CC(C)C)c1O
17 | 5.8 | CCCc1c(COc2ccc(Cc3nnn[nH]3)cc2)ccc(/C(C)=N\O)c1O
18 | 6.2 | CCCc1c(COc2ccc(Cc3nnn(C)n3)cc2)ccc(C(C)=O)c1O
19 | 7.9 | CCCc1c(COc2ccc(C(C)c3nnn[nH]3)cc2)ccc(C(C)=O)c1O (stereo unspecified)
20 | 7.3 | CCCc1c(COc2ccc(CCCc3nnn[nH]3)cc2)ccc(C(C)=O)c1O
21 | 6.3 | CCCc1c(COc2ccc(Cc3nnn[nH]3)cc2)ccc(C(C)=O)c1OC
22 | 7 | CCCc1c(COc2ccc(Cc3nnn[nH]3)cc2)ccc(C(=O)CC)c1O
23 | 7.9 | CCCCc1c(COc2ccc(-c3nn[nH]n3)cc2)ccc(C(C)=O)c1O
24 | 8.1 | CCCc1c(COc2ccc(CCc3nnn[nH]3)cc2)ccc(C(C)=O)c1O
25 | 7.5 | CCCc1c(CNc2ccc(Cc3nnn[nH]3)cc2)ccc(C(C)=O)c1O
26 | 7.8 | CCCCc1c(COc2ccc(Cc3nnn[nH]3)cc2)ccc(C(C)=O)c1O
27 | 8 | CCCc1c(COc2ccc(-c3nn[nH]n3)cc2)ccc(C(C)=O)c1O
28 | 7 | CCCc1c(COCCOc2ccc(Cc3nnn[nH]3)cc2)ccc(C(C)=O)c1O
29 | 7.9 | CCc1c(COc2ccc(Cc3nnn[nH]3)cc2)ccc(C(C)=O)c1O
30 | 8 | CCCc1c(COc2ccc(Cc3nnn[nH]3)cc2)ccc(C(C)=O)c1O [LY-163443]
31 | 7 | CCCc1c(COc2cccc(Cc3nnn[nH]3)c2)ccc(C(C)=O)c1O

From ChEMBL document CHEMBL1123927, “Leukotriene receptor antagonists. 2. The [[(tetrazol-5-ylaryl)oxy]methyl]acetophenone derivatives” (J Med Chem, 1987)
